A short description of data set [1]: Ratio of invivo prodrug activation in tumor of BALB/C nude mouse xenografted with human MDA-MB-231 cells assessed as FAP-alpha mediated (S)-((3S,5R,8R,9S,10S,11S,13R,14S,17R)-11,14-dihydroxy-10,13-dimethyl-12-oxo-17-(2-oxo-2H-pyran-5-yl)hexadecahydro-1H-cyclopenta[a]phenanthren-3-yl) 2-amino-3-(1H-indol-3-yl)propanoate formation in absence of talabostat to FAP-alpha mediated (S)-((3S,5R,8R,9S,10S,11S,13R,14S,17R)-11,14-dihydroxy-10,13-dimethyl-12-oxo-17-(2-oxo-2H-pyran-5-yl)hexadecahydro-1H-cyclopenta[a]phenanthren-3-yl) 2-amino-3-(1H-indol-3-yl)propanoate formation in presence of talabostat at 40 umol/L by LC-MS/MS analysis. Further details: species or system Neoplasm.

For data set [2], the system named is Mus musculus. Briefly: Toxicity in BALB/C nude mouse xenografted with human MDA-MB-231 cells assessed as histopathologic change in femur at 12 umol/kg, iv administered starting on day 5 measured after day 22 by hematoxylin-eosin staining-based assay. In kind it is organism-based. The conditions noted are these: in vivo. In short, it runs like this:
(§1)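 Tissues from dosed xenograft mice fixed for 24 h and paraffin-embedded. Sections of 5 μm, H&E stained; heart, liver, spleen, lung, kidney and femur examined by a pathologist blind to treatment.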
On the technique in general: Xenograft models place foreign cells or tissue in a host animal.

The subject of data set [3] is MDA-MB-231. Briefly: Induction of apoptosis in human MDA-MB-231 cells xenografted in BALB/C nude mouse at 4 umol/kg, iv administered starting on day 5 measured after day 22 by tunnel assay relative to control. The settings on record: in the assay text read “12 umol/kg” for “4 umol/kg”. In kind it is functional. In short, it runs like this: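 Paraffin tumour sections from dosed xenograft mice stained by in situ cell death detection (TUNEL), examined blind to treatment. Percentage of apoptotic cells quantified by image analysis. Mean ± SEM, n = 6, versus the 5% HS15 control.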

The next data set deals with MCF7. Briefly: Antiproliferative activity against FAP-alpha deficient human MCF7 cells incubated for 48 hrs by MTT assay. In kind it is functional, cell-based. The settings on record: MCF7, 48 h. In short, it runs like this: (§2)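 Cells grown in DMEM with 10% FBS and 1% penicillin-streptomycin at 37 °C, 5% CO2; 10% heat-inactivated FBS used during cytotoxicity testing to exclude serum FAP activity. Viability read by MTT; IC50 as mean ± SEM of at least three independent experiments. Transfected lines were made from MDA-MB-231 with human FAPα plasmid or empty pCMV6-Entry vector and checked by Western blot at 48 h.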
(In general: Tetrazolium assays rely on reduction of a dye to a coloured formazan, in cell work by metabolically active cells.)

Data set [4] deals with Mus musculus. Briefly: Nephrotoxicity in BALB/C nude mouse xenografted with human MDA-MB-231 cells at 12 umol/kg, iv administered starting on day 5 measured after day 22 by hematoxylin-eosin staining-based assay. In kind it is toxicity, organism-based. The settings on record: in vivo. In short, it runs like this: as §1
The test system of data set [5] is Mus musculus. Briefly: Cardiotoxicity in BALB/C nude mouse xenografted with human MDA-MB-231 cells assessed as change in interventricular septal systole dimension at 12 umol/kg, iv administered starting on day 5 measured after day 22 by echocardiography. It counts as toxicity, organism-based. The conditions noted are these: in vivo. In short, it runs like this: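 Same MDA-MB-231 xenograft mice, given daily iv doses in 5% HS15 from day 5. After 22 days of dosing, transthoracic echocardiography with a 21 MHz transducer under 1.5% isoflurane, supine. M-mode images taken from the parasternal short-axis view at the papillary muscle; IVSd, IVSs, LVIDd and LVIDs derived, n = 6.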

Data set [6] can be described thus: Cytotoxicity in BMSC (unknown origin) assessed as cell viability at 1000 nmol/L after 72 hrs by MTT assay. In kind it is cell-based. The settings on record: unidentified, 1 µM.
Data set [7] concerns MDA-MB-231. Nature of the data set: Antitumor activity against human MDA-MB-231 cells xenografted in BALB/C nude mouse at 4 umol/kg, iv administered starting on day 5 measured after day 22 by Ki67 staining-based assay relative to control. It counts as functional. In short, it runs like this:
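Female BALB/C nude mice, MDA-MB-231 cells (1 × 10^7) injected subcutaneously in Matrigel–PBS 1:1. Daily iv dosing in 5% HS15 vehicle from day 5. Tumours fixed and paraffin-embedded, 5 μm sections, anti-Ki67 IHC, read blind by a pathologist. Proliferative index by image analysis, n = 6. Compared with 5% HS15 control by one-way ANOVA and Tukey's test.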

A short description of data set [8]: Acute toxicity in iv dosed Kunming mouse measured less than 4 hrs post dose. In kind it is organism-based. The conditions noted are these: in vivo. In short, it runs like this:
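Kunming mice (22.0−28.0 g), half male and half female, 10 groups of n = 10. Single iv dose on day 1 across five levels per compound (prodrug 29.98–50.00 μmol/kg; arenobufagin 4.50–8.00 μmol/kg). Watched continuously for 8 h for abnormal behaviour and deaths, then intermittently for 2 weeks, and sacrificed day 14. LD50 by Bliss method.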

Data set [9] relates to MDA-MB-231. Nature of the data set: Antiproliferative activity against FAP-alpha deficient human MDA-MB-231 cells incubated for 48 hrs by MTT assay. In kind it is functional, cell-based. The conditions noted are these: MDA-MB-231, 48 h. In short, it runs like this:
as §2

In data set [10] the test system is Mus musculus. Briefly: Cardiotoxicity in BALB/C nude mouse xenografted with human MDA-MB-231 cells assessed as cytoplasmic vacuolization at 12 umol/kg, iv administered starting on day 5 measured after day 22 by hematoxylin-eosin staining-based assay. The conditions noted are these: in vivo. In kind it is toxicity, organism-based. In short, it runs like this: as §1

Data set [11] relates to Mus musculus. Nature of the data set: Cardiotoxicity in BALB/C nude mouse xenografted with human MDA-MB-231 cells assessed as change in LDH level at 12 umol/kg, iv administered starting on day 5 measured after day 22. It counts as toxicity, organism-based. The settings on record: in vivo. In short, it runs like this:
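Serum from xenograft mice given daily iv doses in 5% HS15: blood taken by cardiac puncture before sacrifice and spun at 3000 rpm for 20 min at 4 °C. D-LDH activity measured with a colorimetric kit. Mean ± SEM, n = 6; one-way ANOVA with Tukey's test against the 5% HS15 control.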

Data set [12] relates to MDA-MB-231. Nature of the data set: Antitumor activity against human MDA-MB-231 cells xenografted in BALB/C nude mouse assessed as decrease in tumor weight at 4 umol/kg, iv administered starting on day 5 measured after day 22. It counts as functional, organism-based. In short, it runs like this:
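Female BALB/C mice inoculated subcutaneously in the back with 1 × 10^7 MDA-MB-231 cells in Matrigel–PBS (1:1). From day 5, daily iv dosing in 5% Solutol-HS15 vehicle, with a vehicle control group. Tumours measured by caliper every 2 days (v = 0.5 × a × b²); tumour weight as mean ± SEM, n = 6, one-way ANOVA with Tukey's test.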

Data set [13] relates to MDA-MB-231. Briefly: Antiproliferative activity against human MDA-MB-231 cells transfected with human FAP-alpha incubated for 48 hrs by MTT assay. It counts as functional, cell-based. The settings on record: MDA-MB-231, 48 h. In short, it runs like this: as §2

The source made the active and inactive calls. No cut-off for these calls is given here.

The results in this text go back to ChEMBL document CHEMBL4038302, “Fibroblast Activation Protein α Activated Tripeptide Bufadienolide Antitumor Prodrug with Reduced Cardiotoxicity” (J Med Chem, 2017).

A word on the IC50: it is the concentration needed to halve the response being measured. Lower therefore signals higher potency. By LD50 is commonly meant the dose at which mortality reaches 50%. A low value points to greater toxicity.

Turning to `C[C@]12CC[C@H](OC(=O)[C@H](Cc3c[nH]c4ccccc34)NC(=O)[C@@H]3CCCN3C(=O)CNC(=O)OCc3ccccc3)C[C@H]1CC[C@@H]1[C@@H]2[C@H](O)C(=O)[C@]2(C)[C@@H](c3ccc(=O)oc3)CC[C@]12O`, the Ratio in data set [1] is reported as 20. Also, the Activity entry in the data set on Mus musculus [2] was “Non-Toxic”; with Mus musculus [4], “Non-Toxic”; in the data set with Mus musculus [5], “Non-Toxic”; in [6] it was “Non-Toxic”; with MDA-MB-231 [7], 45 - 50%; in the data set with Mus musculus [10] it was “Non-Toxic”. The Activity result in the data set on Mus musculus [11] was “Non-Toxic”. The “fold change (FC)” value in the data set on MDA-MB-231 [3] was found to be 5. In addition, the IC50 amounted to 11.6 nM with MCF7, 27 nM with MDA-MB-231 [9] and 11.7 nM in the data set on MDA-MB-231 [13]. The compound further yielded an LD50 at 4 h in data set [8] of 44 µmol/kg. The result with MDA-MB-231 [12] was Active.
